Published values pooled from the literature.
Protocols differ between the studies behind these lines. Values after ≈ are worked out from the molar mass of the structure shown.
Organism: Staphylococcus aureus

`O=C(O)c1cn(C2CC2)c2cc(N3CCNCC3)c(F)cc2c1=O` has an inhibition zone of 0 mm (microbial growth, disc diffusion; 100 µg/mL, 24 h).
`O=c1c(O)c(-c2ccc(O)c(O)c2)oc2cc(O)cc(O)c12` has an IC50 of greater than 100000 nM (microbial growth; ATCC29213; 24 h).
For `CN(C)[C@@H]1C(O)=C(C(N)=O)C(=O)[C@@]2(O)C(O)=C3C(=O)c4c(O)cccc4[C@@](C)(O)[C@H]3C[C@@H]12`, the inhibition zone was 25 mm (microbial growth, disc diffusion; 100 µg/mL, 24 h).
`CN[C@H](CC(C)C)C(=O)N[C@H]1C(=O)N[C@@H](CC(N)=O)C(=O)N[C@H]2C(=O)N[C@H]3C(=O)N[C@H](C(=O)N[C@H](C(=O)O)c4cc(O)cc(O)c4-c4cc3ccc4O)[C@H](O)c3ccc(c(Cl)c3)Oc3cc2cc(c3O[C@@H]2O[C@H](CO)[C@@H](O)[C@H](O)[C@H]2O[C@H]2C[C@](C)(N)[C@H](O)[C@H](C)O2)Oc2ccc(cc2Cl)[C@H]1O` has an IC50 of 2160 nM (microbial growth; ATCC29213; 24 h).
`CO/N=C(\C(=O)N[C@@H]1C(=O)N2C(C(=O)O)=C(CSC(=O)c3ccco3)CS[C@H]12)c1csc(N)n1` gave an MBC of 2 µg/mL (microbial killing; ATCC25923; 18 h).
With `Cc1ccc(-c2nnc(SCC(C)O)n2-c2ccccc2)cc1` (stereo not drawn) the inhibition zone was 10 mm (microbial growth, disc diffusion; 25 µg/disc).
`CN[C@H](CC(C)C)C(=O)N[C@H]1C(=O)N[C@@H](CC(N)=O)C(=O)N[C@H]2C(=O)N[C@H]3C(=O)N[C@H](C(=O)N[C@H](C(=O)O)c4cc(O)cc(O)c4-c4cc3ccc4O)[C@H](O)c3ccc(c(Cl)c3)Oc3cc2cc(c3O[C@@H]2O[C@H](CO)[C@@H](O)[C@H](O)[C@H]2O[C@H]2C[C@](C)(N)[C@H](O)[C@H](C)O2)Oc2ccc(cc2Cl)[C@H]1O` has an MBC of 1.95 µg/mL (≈ 1.35 µM) (microbial killing; ATCC25904).
With `C=C/C=C(\C)CC[C@@H]1C[C@H](O)CC(=O)O1` the MIC was 256 µg/mL (≈ 1220 µM) (microbial growth, broth dilution; ATCC6538P).
`CC(O)CSc1nnc(Cn2cnc3c2c(=O)n(C)c(=O)n3C)n1-c1ccccc1` (stereo not drawn) has an inhibition zone of 12.7 mm (microbial growth, disc diffusion; 25 µg/disc).
`C[C@H]1COc2c(N3CCN(C)CC3)c(F)cc3c(=O)c(C(=O)O)cn1c23` gave an MBC of 0.09 µg/mL (≈ 0.249 µM) (microbial killing; ATCC25904).
The inhibition zone of `CC(O)CSc1nnc(COc2ccc(Cl)cc2Br)n1-c1ccccc1` (stereo not drawn) is reported as 19.3 mm (microbial growth, disc diffusion; 25 µg/disc).
`CN[C@H](CC(C)C)C(=O)N[C@H]1C(=O)N[C@@H](CC(N)=O)C(=O)N[C@H]2C(=O)N[C@H]3C(=O)N[C@H](C(=O)N[C@H](C(=O)O)c4cc(O)cc(O)c4-c4cc3ccc4O)[C@H](O)c3ccc(c(Cl)c3)Oc3cc2cc(c3O[C@@H]2O[C@H](CO)[C@@H](O)[C@H](O)[C@H]2O[C@H]2C[C@](C)(N)[C@H](O)[C@H](C)O2)Oc2ccc(cc2Cl)[C@H]1O` has an MBC of 2 µg/mL (≈ 1.38 µM) (microbial killing; ATCC25923; 18 h).
